The results in this text go back to ChEMBL document CHEMBL1137638, “TEM-158 (CMT-9), a new member of the CMT-type extended-spectrum beta-lactamases” (Antimicrob Agents Chemother, 2007).

Active and inactive are the calls of the source. No cut-off for these calls is given here.

Assay [1] concerns Escherichia coli. The experiment in a line: Antibacterial activity against Escherichia coli BER1 producing TEM-158 by microdilution method. The assay is classed as functional, organism-based. On the technique in general: In broth dilution the organism is exposed to a series of concentrations in liquid medium.
Assay [2] relates to Escherichia coli. The experiment in a line: Ratio of Kcat/Km for Escherichia coli DH5alpha beta-lactamase TEM-12 to Kcat/Km for Escherichia coli DH5alpha beta-lactamase TEM-158. In outline: (§1)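 Each beta-lactamase was purified to homogeneity. Kinetic constants (kcat, Km) for beta-lactam substrates, including penicillins, were determined by computerized microacidimetry.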
The test system of assay [3] is Escherichia coli. Put plainly: Antibacterial activity against Escherichia coli BER1 producing beta-lactamase TEM-158. The format is functional, organism-based.
Assay [4] deals with Escherichia coli. The experiment in a line: Ratio of Kcat to Km for Escherichia coli DH5alpha beta-lactamase TEM-12. Details: unit not given here. In outline: as §1
The subject of assay [5] is Escherichia coli. Put plainly: Activity of Escherichia coli DH5alpha beta-lactamase TEM-12 by microacidimetric method. In short, it runs like this:
as §1

Assay [6] relates to Escherichia coli. The experiment in a line: Activity of Escherichia coli CF0042 beta-lactamase TEM-35 by microacidimetric method. In short, it runs like this:
as §1

Assay [7] deals with Escherichia coli. The experiment in a line: Ratio of Kcat/Km for Escherichia coli DH5alpha beta-lactamase TEM-35 to Kcat/Km for Escherichia coli DH5alpha beta-lactamase TEM-158. In short, it runs like this:
as §1

The test system of assay [8] is Escherichia coli. Put plainly: Ratio of Kcat to Km for Escherichia coli CF0042 beta-lactamase TEM-35. Details: unit not given here. In short, it runs like this: as §1
Assay [9] relates to Escherichia coli. Put plainly: Ratio of Kcat/Km for Escherichia coli DH5alpha beta-lactamase TEM-1 to Kcat/Km for Escherichia coli DH5alpha beta-lactamase TEM-158. In short, it runs like this: as §1
The subject of assay [10] is Escherichia coli str. K-12 substr. DH10B.

In the case of `C[C@@H](O)[C@H]1C(=O)N2C(C(=O)O)=C(SCCNC=N)C[C@H]12`, the outcome in [1] and in [3] was inactive. For the same compound, in [2], the Ratio turned out to be 4.
By Km is commonly meant the substrate concentration at which the rate is half of its maximum. In general, kcat refers to the maximal rate divided by the concentration of active sites. For the compound `CCN1CCN(C(=O)N[C@@H](C(=O)N[C@@H]2C(=O)N3[C@@H]2SC(C)(C)[C@@H]3C(=O)O)c2ccccc2)C(=O)C1=O`, the kcat/Km in assay [4] stood at 6; in assay [8], 2.9. Besides, the Km in assay [5] was determined as 15 µM; in [6] it was 320 µM. The turnover number (kcat) was 89 s⁻¹ in assay [5] and 945 s⁻¹ in assay [6]. Further, the outcome in assay [1] and in assay [3] was inactive. Moreover, the Ratio in assay [2], in [7] and in assay [9] was 8 in each case.
For the compound `C[C@H]1[C@H](NC(=O)/C(=N\OC(C)(C)C(=O)O)c2csc(N)n2)C(=O)N1S(=O)(=O)O`, the kcat/Km in assay [4] worked out at 0.008. In addition, in [5], the Michaelis-Menten constant (Km) was 247 µM. For the same compound, the values for the turnover number (kcat) in assay [5] and in assay [6] were 2 s⁻¹ and below 0.1 s⁻¹, respectively. The outcome in [1] and in [3] was inactive. The Ratio in assay [2] is 4.
`CC1(C)S[C@@H]2[C@H](NC(=O)[C@H](N)c3ccc(O)cc3)C(=O)N2[C@H]1C(=O)O`: the kcat/Km in assay [4] stood at 8; in assay [8], 8.5. Besides, the Km in assay [5] amounted to 7.5 µM; in assay [6], 245 µM. Also, the turnover number (kcat) in assay [5] came to 60 s⁻¹; in assay [6] it was 900 s⁻¹. For the same compound, the result in [1] and in assay [3] was inactive. Further, the Ratio in [2] is 4; in assay [7], 8; in assay [9], 8.
For `CC(=O)OCC1=C(C(=O)O)N2C(=O)[C@@H](NC(=O)Cc3cccs3)[C@H]2SC1`, the kcat/Km in [4] is 0.02; in [8], 0.04. The results for the Michaelis constant (Km) in [5] and in assay [6] were 327 µM and 1200 µM, respectively. Moreover, the turnover number (kcat) in assay [5] came out at 46 s⁻¹; in [6], 52 s⁻¹. The result in assay [1] and in [3] was inactive. The Ratio in [2] stood at 4.
Regarding `CO[C@@]1(NC(=O)Cc2cccs2)C(=O)N2C(C(=O)O)=C(COC(N)=O)CS[C@@H]21`, the result in assay [1] and in assay [3] was inactive. The Ratio in assay [2] amounted to 4.
As to `CC(C)(O/N=C(\C(=O)N[C@@H]1C(=O)N2C(C(=O)[O-])=C(C[n+]3ccccc3)CS[C@H]12)c1csc(N)n1)C(=O)O`, the kcat/Km in [4] worked out at 0.04. Besides, in assay [5], the Michaelis constant (Km) was 254 µM. For the same compound, the turnover number (kcat) in assay [5] was 11.1 s⁻¹; in assay [6] it was below 0.1 s⁻¹; in assay [10], 16 s⁻¹. For the same compound, the result in assay [1] and in [3] was inactive. Besides, in assay [2], the Ratio came to 4.
With `CO/N=C(\C(=O)N[C@@H]1C(=O)N2C(C(=O)O)=C(COC(C)=O)CS[C@H]12)c1csc(N)n1`, the kcat/Km in assay [4] turned out to be 0.03. For the same compound, the Km in [5] was found to be 320 µM. Further, the kcat in [5] is 10.6 s⁻¹; in assay [6], below 0.1 s⁻¹. The result in assay [1] and in assay [3] was inactive. In assay [2], the Ratio is 4.
Consider `CC1(C)S[C@@H]2[C@H](NC(=O)Cc3ccccc3)C(=O)N2[C@H]1C(=O)O`, for which the kcat/Km was 11 in assay [4] and 7.5 in assay [8]. Besides, the Michaelis constant (Km) in assay [5] is 7 µM; in [6] it was 140 µM. The figures for the turnover number (kcat) in [5] and in [6] were 80 s⁻¹ and 1050 s⁻¹, respectively. In addition, the Ratio in assay [2], in assay [7] and in assay [9] was 8 in each case.
Turning to `CO/N=C(\C(=O)N[C@@H]1C(=O)N2C(C(=O)[O-])=C(C[N+]3(C)CCCC3)CS[C@H]12)c1csc(N)n1`, the outcome in [1] and in [3] was inactive. Moreover, in assay [2], the Ratio amounted to 4.
Take `CC1(C)S[C@@H]2[C@H](NC(=O)[C@H](C(=O)O)c3ccsc3)C(=O)N2[C@H]1C(=O)O`: the kcat/Km in [4] came out at 1.6; in assay [8], 0.4. Further, the Km in [5] turned out to be 12 µM; in assay [6], 320 µM. The kcat worked out at 19 s⁻¹ in assay [5] and 125 s⁻¹ in assay [6]. The result in [1] and in assay [3] was inactive. For the same compound, the Ratio in [2], in [7] and in assay [9] was 8 each time.
Turning to `CO/N=C(\C(=O)N[C@@H]1C(=O)N2C(C(=O)O)=C(COC(N)=O)CS[C@H]12)c1ccco1`, the result in [1] and in assay [3] was inactive. In [2], the Ratio came out at 4.
